Positions of bridges follow the written chain, without caps; N, C: chain ends. Residues, ends and D or L forms follow the SMILES beside them.
Experiments:
[1] = Stability of the compound in 0.2 M potassium phosphate buffer at pH 7.7 assessed as hydrolysis by measuring Ile/Phe + DiHPe level in presence of papain and aminopeptidase M; assay type: ADME
Method in brief: (§1)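 Papain digest in 0.5 M ammonium acetate, pH 5.3, with 0.15% mercaptoethanol, substrate:enzyme 20:1, 6 h at 37 °C. Acidified, clarified and lyophilized, then aminopeptidase M digest in 0.2 M potassium phosphate, pH 7.7, substrate:enzyme 1:1.5, 3 h at 37 °C. Amino acid analysis.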

[2] = Stability of the compound in 0.2 M potassium phosphate buffer at pH 7.7 assessed as hydrolysis by measuring Ile/Phe + DiHPe level in presence of pronase; assay type: ADME
Method in brief: (§2)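 Pronase digest in 0.2 M potassium phosphate buffer, pH 7.7, substrate:enzyme 5:1. Half the enzyme added at start and half after 18 h at 37 °C, then incubated 4 h more. Released amino acids quantified by amino acid analysis.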

[3] = Stability of the compound in 0.2 M potassium phosphate buffer at pH 7.7 assessed as hydrolysis by measuring Leu/Lys level in presence of alpha-amylase preparation; assay type: ADME
[4] = Stability of the compound in 0.2 M potassium phosphate buffer at pH 7.7 assessed as hydrolysis by measuring Tyr level in presence of papain and aminopeptidase M; assay type: ADME; method in brief: as §1
[5] = Stability of the compound in 0.2 M potassium phosphate buffer at […] assessed as hydrolysis by measuring Tyr level in presence of alpha-amylase preparation and cyclohexadiene; assay type: ADME
Method in brief: (§3)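 Aspergillus oryzae α-amylase preparation, 1 mg per 0.9 µmol peptide, in potassium phosphate buffer pH 7, with 1,4-cyclohexadiene (10 µL) and toluene, under N2, 37 °C, 17 h. Adjusted to pH 2.2 for amino acid analysis. Phe from a control of constituent amino acids plus enzyme subtracted to give Phe in residue 3.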

[6] = Stability of the compound in 0.2 M potassium phosphate buffer at pH 7.7 assessed as hydrolysis by measuring Gly level in presence of pronase; assay type: ADME; method in brief: as §2
[7] = Stability of the compound in 0.2 M potassium phosphate buffer at pH 7.7 assessed as hydrolysis by measuring Asn/Gln level in presence of pronase and aminopeptidase M; assay type: ADME
Method in brief: (§4)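 Pronase digest in 0.2 M potassium phosphate, pH 7.7, substrate:enzyme 5:1, 37 °C, enzyme split over 18 h + 4 h. Digest acidified, clarified and lyophilized, then treated with aminopeptidase M (0.2 M potassium phosphate, pH 7.7, substrate:enzyme 1:1.5, 3 h, 37 °C). Amino acid analysis.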

[8] = Stability of the compound in 0.2 M potassium phosphate buffer at pH 7.7 assessed as hydrolysis by measuring Tyr level in presence of alpha-amylase preparation and aminopeptidase M; assay type: ADME
[9] = Stability of the compound in 0.2 M potassium phosphate buffer at pH 7.7 assessed as hydrolysis by measuring Ile/Phe + DiHPe level in presence of pronase and aminopeptidase M; assay type: ADME; method in brief: as §4
[10] = Stability of the compound in […] assessed as hydrolysis by measuring Leu/Lys level in presence of alpha-amylase preparation and cyclohexadiene; assay type: ADME; conditions: buffer; method in brief: as §3
[11] = Stability of the compound in 0.2 M potassium phosphate buffer at pH 7.7 assessed as hydrolysis by measuring Gly level in presence of pronase and aminopeptidase M; assay type: ADME; method in brief: as §4
[12] = Stability of the compound in 0.2 M potassium phosphate buffer at pH 7.7 assessed as hydrolysis by measuring Gly level in presence of alpha-amylase preparation; assay type: ADME
[13] = Stability of the compound in 0.2 M potassium phosphate buffer at pH 7.7 assessed as hydrolysis by measuring Asn/Gln level in presence of alpha-amylase preparation and aminopeptidase M; assay type: ADME
[14] = Stability of the compound in 0.2 M potassium phosphate buffer at pH 7.7 assessed as hydrolysis by measuring Leu/Lys level in presence of alpha-amylase preparation and aminopeptidase M; assay type: ADME
[15] = Stability of the compound in 0.2 M potassium phosphate buffer at pH 7.7 assessed as hydrolysis by measuring Leu/Lys level in presence of pronase and aminopeptidase M; assay type: ADME; method in brief: as §4
[16] = Stability of the compound in […] assessed as hydrolysis by measuring Asn/Gln level in presence of alpha-amylase preparation and cyclohexadiene; assay type: ADME; conditions: buffer; method in brief: as §3
[17] = Stability of the compound in 0.2 M potassium phosphate buffer at pH 7.7 assessed as hydrolysis by measuring Ile/Phe + DiHPe level in presence of alpha-amylase preparation; assay type: ADME
[18] = Stability of the compound in 0.2 M potassium phosphate buffer at pH 7.7 assessed as hydrolysis by measuring Asn/Gln level in presence of papain and aminopeptidase M; assay type: ADME; method in brief: as §1
[19] = Stability of the compound in 0.2 M potassium phosphate buffer at pH 7.7 assessed as hydrolysis by measuring Leu/Lys level in presence of papain and aminopeptidase M; assay type: ADME; method in brief: as §1
[20] = Stability of the compound in 0.2 M potassium phosphate buffer at pH 7.7 assessed as hydrolysis by measuring Asn/Gln level in presence of pronase; assay type: ADME; method in brief: as §2
[21] = Stability of the compound in 0.2 M potassium phosphate buffer at pH 7.7 assessed as hydrolysis by measuring Ile/Phe + DiHPe level in presence of alpha-amylase preparation and aminopeptidase M; assay type: ADME
[22] = Stability of the compound in 0.2 M potassium phosphate buffer at pH 7.7 assessed as hydrolysis by measuring Leu/Lys level in presence of pronase; assay type: ADME; method in brief: as §2
[23] = Stability of the compound in 0.2 M potassium phosphate buffer at pH 7.7 assessed as hydrolysis by measuring Asn/Gln level in presence of alpha-amylase preparation; assay type: ADME
[24] = Stability of the compound in 0.2 M potassium phosphate buffer at pH 7.7 assessed as hydrolysis by measuring Gly level in presence of alpha-amylase preparation and aminopeptidase M; assay type: ADME
[25] = Stability of the compound in 0.2 M potassium phosphate buffer at […] assessed as hydrolysis by measuring Gly level in presence of alpha-amylase preparation and cyclohexadiene; assay type: ADME; method in brief: as §3
[26] = Stability of the compound in […] potassium phosphate buffer at […] assessed as hydrolysis by measuring Ile/Phe + DiHPe level in presence of alpha-amylase preparation and cyclohexadiene; assay type: ADME; method in brief: as §3
[27] = Stability of the compound in 0.2 M potassium phosphate buffer at pH 7.7 assessed as hydrolysis by measuring Tyr level in presence of alpha-amylase preparation; assay type: ADME
[28] = Stability of the compound in 0.2 M potassium phosphate buffer at pH 7.7 assessed as hydrolysis by measuring Gly level in presence of papain and aminopeptidase M; assay type: ADME; method in brief: as §1
[29] = Stability of the compound in phosphate buffer at pH 7.5 in presence of rat kidney homogenates; assay type: ADME, tissue-based; conditions: tissue homogenate
Method in brief: (§5)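 DiHPhe incubated with rat kidney or liver homogenate in phosphate buffer, pH 7.5, then checked for conversion to Phe.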

[30] = Stability of the compound in phosphate buffer at pH 7.5 in presence of rat liver homogenates; assay type: ADME, tissue-based; conditions: tissue homogenate; method in brief: as §5
[31] = Oxytocic activity in isolated rat uterus strips in Mg2+-free van Dyke-Hastings solution
Rattus norvegicus [32] = test: Antidiuretic activity in iv dosed water loaded rat; assay type: functional, Urine
Method in brief: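 Water-loaded rats under ethanol anesthesia, peptide given intravenously. Potency referenced to the USP Posterior Pituitary Reference Standard.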

Rattus norvegicus [33] = organism: Rattus norvegicus; test: Vasopressor activity in phenoxybenzamine-treated rat; assay type: functional
Method in brief: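 Phenoxybenzamine-treated rats under urethane anesthesia. Potency referenced to the USP Posterior Pituitary Reference Standard.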

Gallus gallus = organism: Gallus gallus; test: Vasodepressor activity in chicken; assay type: functional
[34] = Oxytocic activity in isolated rat uterus strips in Mg2+-free solution

`CC[C@H](C)[C@H](NC(=O)[C@H](Cc1ccc(O)cc1)NC(=O)[C@@H](N)CS(=O)(=O)O)C(=O)N[C@@H](CCC(N)=O)C(=O)N[C@@H](CC(N)=O)C(=O)N[C@@H](CS(=O)(=O)O)C(=O)N1CCC[C@H]1C(=O)N[C@@H](CC(C)C)C(=O)NCC(N)=O` gave a Drug degradation [1] of 13 mol%, a Drug degradation [2] of 38 mol% and a Drug degradation [3] of 72 mol%. It also gave a Drug degradation [4] of 30 mol%, a Drug degradation [5] of 23 mol% and a Drug degradation [6] of 44 mol%. For the same molecule, the Drug degradation [7] was 124 mol%, the Drug degradation [8] was 35 mol% and the Drug degradation [9] was 65 mol%. It also gave a Drug degradation [10] of 57 mol%, a Drug degradation [11] of 54 mol% and a Drug degradation [12] of 50 mol%. For the same molecule, the Drug degradation [13] was 90 mol%, the Drug degradation [14] was 85 mol% and the Drug degradation [15] was 65 mol%. The Drug degradation [16] was 86 mol%, the Drug degradation [17] was 75 mol% and the Drug degradation [18] was 14 mol%. The Drug degradation [19] was 14 mol%, the Drug degradation [20] was 86 mol% and the Drug degradation [21] was 82 mol%. It also gave a Drug degradation [22] of 46 mol%, a Drug degradation [23] of 72 mol% and a Drug degradation [24] of 60 mol%. For the same molecule, the Drug degradation [25] was 38 mol%, the Drug degradation [26] was 51 mol% and the Drug degradation [27] was 26 mol%. It also gave a Drug degradation [28] of 13 mol%.
For `N[C@@H](CC1=CCC=CC1)C(=O)O`, the Stability [29] was “Stable” and the Stability [30] was “Stable”.
Molecule `CC[C@H](C)[C@@H]1NC(=O)[C@H](Cc2ccc(O)cc2)NC(=O)[C@@H](N)CSSC[C@@H](C(=O)N2CCC[C@H]2C(=O)N[C@@H](CCCCN)C(=O)NCC(N)=O)NC(=O)[C@H](CC(N)=O)NC(=O)[C@H](CCC(N)=O)NC1=O` (H-CYIQNCPKG-NH2; disulfide 1-6) has an Activity [31] of 78 U/mg, an Activity (Rattus norvegicus [32]) of 24 U/mg and an Activity (Rattus norvegicus [33]) of 130 U/mg. It also gave an Activity (Gallus gallus) of 190 U/mg.
In the case of `NCCCC[C@H](NC(=O)[C@@H]1CCCN1C(=O)[C@@H]1CSSC[C@H](N)C(=O)N[C@@H](Cc2ccc(O)cc2)C(=O)N[C@@H](CO)C(=O)N[C@@H](CCC(N)=O)C(=O)N[C@@H](CC(N)=O)C(=O)N1)C(=O)NCC(N)=O` (H-CYSQNCPKG-NH2; disulfide 1-6), the Activity [31] is reported as under 0.01 U/mg, the Activity (Rattus norvegicus [32]) is reported as 0.08 U/mg and the Activity (Rattus norvegicus [33]) is reported as under 0.01 U/mg. It also gave an Activity (Gallus gallus) of under 0.01 U/mg.
With `NCCCC[C@H](NC(=O)[C@@H]1CCCN1C(=O)[C@@H]1CSSC[C@H](N)C(=O)N[C@@H](Cc2ccc(O)cc2)C(=O)N[C@@H](Cc2ccc(O)cc2)C(=O)N[C@@H](CCC(N)=O)C(=O)N[C@@H](CC(N)=O)C(=O)N1)C(=O)NCC(N)=O` (H-CYYQNCPKG-NH2; disulfide 1-6) the Activity [34] was “<=0.01 U/mg”, the Activity (Rattus norvegicus [32]) was 0.18 U/mg and the Activity (Rattus norvegicus [33]) was 0.07 U/mg. For the same molecule, the Activity (Gallus gallus) was 0.08 U/mg.
